ChEMBL document CHEMBL3608216, “Synthesis and evaluation of novel pleuromutilin derivatives with a substituted pyrimidine moiety” (2015)
Converted amounts (≈) assume the structure as drawn.

What was measured:
Type in all cases: functional
Escherichia coli = assay: Antibacterial activity against Escherichia coli ATCC 25922 after 24 to 48 hrs by agar dilution method
Method in brief: (§1)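 Agar dilution per NCCLS. Compounds were dissolved in 15%–30% DMSO in water, serially two-fold diluted in distilled water (11 dilutions) and incorporated into hot Mueller–Hinton agar at a tenfold further dilution. Inocula from blood slants were adjusted to about 10^5–10^6 CFU/mL in 0.90% saline and spotted onto the plates, then incubated at 36.5 °C for 24–48 h. MIC was the lowest concentration giving complete growth inhibition; run in triplicate.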

Bacillus subtilis = assay: Antibacterial activity against Bacillus subtilis […] after 24 to 48 hrs by agar dilution method; method in brief: as §1
[1] = tested on: Staphylococcus epidermidis; assay: Antibacterial activity against […] Staphylococcus epidermidis ATCC 35984 after 24 to 48 hrs by agar dilution method; conditions: RP62A
Method in brief: (§2)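 Agar dilution per NCCLS. Compounds at 1.28 mg/mL stock in 15%–30% DMSO/water, two-fold serial dilutions (11 total) in water, mixed 1:10 into hot Mueller-Hinton agar. Inocula from blood slants adjusted to about 10^5–10^6 CFU/mL in 0.90% saline, spotted onto plates, incubated 36.5 °C for 24–48 h. MIC is the lowest concentration giving complete growth inhibition. Run in triplicate.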

Staphylococcus aureus [2] = assay: Antibacterial activity against […] Staphylococcus aureus ATCC 29213 after 24 to 48 hrs by agar dilution method; method in brief: as §2
Staphylococcus aureus [3] = assay: Antibacterial activity against […] Staphylococcus aureus in iv dosed neutropenic mouse systemic infection model assessed as increase in mouse survival measured on day 4
Method in brief: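 Male and female mice made neutropenic with ip cyclophosphamide, 150 mg/kg for four days, then 100 mg/kg one day before inoculation. Infected ip with 0.5 mL MRSA at 10^9 CFU/mL, 10 per group. About 1 h later dosed iv at 2, 3, 4.46, 6.64 and 10 mg/kg in 0.5 mL soybean lecithin:sterile water (1:30). Endpoint was survival at day 4. ED50 calculated by Reed–Muench using the Hill equation.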

Compound	MIC (Escherichia coli)	MIC (Bacillus subtilis)	MIC [1]	MIC (Staphylococcus aureus [2])	Activity (Staphylococcus aureus [3])	ED50 (Staphylococcus aureus [3]; 96 h)
C=C[C@]1(C)C[C@@H](OC(=O)CSc2nc(N)cc(O)n2)[C@]2(C)[C@H](C)CC[C@]3(CCC(=O)[C@H]32)[C@@H](C)[C@@H]1O	16 µg/mL (≈ 31.8 µM)	32 µg/mL (≈ 63.5 µM)	0.125 µg/mL (≈ 0.248 µM)	0.25 µg/mL (≈ 0.496 µM)	–	–
C=C[C@]1(C)C[C@@H](OC(=O)CSc2nc(O)cc(NC(C)=O)n2)[C@]2(C)[C@H](C)CC[C@]3(CCC(=O)[C@H]32)[C@@H](C)[C@@H]1O	8 µg/mL (≈ 14.7 µM)	32 µg/mL (≈ 58.6 µM)	–	–	–	–
C=C[C@]1(C)C[C@@H](OC(=O)CSc2nc(N)cc(=O)n2C)[C@]2(C)[C@H](C)CC[C@]3(CCC(=O)[C@H]32)[C@@H](C)[C@@H]1O	32 µg/mL (≈ 61.8 µM)	16 µg/mL (≈ 30.9 µM)	1 µg/mL (≈ 1.93 µM)	2 µg/mL (≈ 3.86 µM)	–	–
C=C[C@]1(C)C[C@@H](OC(=O)CSCCN(CC)CC)[C@]2(C)[C@H](C)CC[C@]3(CCC(=O)[C@H]32)[C@@H](C)[C@@H]1O.O=C(O)/C=C/C(=O)O [TIAMULIN FUMARATE]	8 µg/mL	32 µg/mL	0.25 µg/mL	0.5 µg/mL	Dose-dependent effect	5.95 mg/kg
C=C[C@]1(C)C[C@@H](OC(=O)CSc2nc(O)cc(NC(=O)[C@H]3CCCCN3)n2)[C@]2(C)[C@H](C)CC[C@]3(CCC(=O)[C@H]32)[C@@H](C)[C@@H]1O	32 µg/mL (≈ 52 µM)	16 µg/mL (≈ 26 µM)	2 µg/mL (≈ 3.25 µM)	8 µg/mL (≈ 13 µM)	–	–
C=C[C@]1(C)C[C@@H](OC(=O)CSc2nc(O)cc(NC(=O)[C@@H](N)C(C)C)n2)[C@]2(C)[C@H](C)CC[C@]3(CCC(=O)[C@H]32)[C@@H](C)[C@@H]1O	32 µg/mL (≈ 53.1 µM)	16 µg/mL (≈ 26.5 µM)	0.5 µg/mL (≈ 0.829 µM)	2 µg/mL (≈ 3.32 µM)	–	–
C=C[C@]1(C)C[C@@H](OC(=O)CSc2nc(N)cc(OC)n2)[C@]2(C)[C@H](C)CC[C@]3(CCC(=O)[C@H]32)[C@@H](C)[C@@H]1O	32 µg/mL (≈ 61.8 µM)	16 µg/mL (≈ 30.9 µM)	0.5 µg/mL (≈ 0.966 µM)	1 µg/mL (≈ 1.93 µM)	–	–
C=C[C@]1(C)C[C@@H](OC(=O)CSc2nc(O)cc(NC(=O)[C@H](N)C(C)C)n2)[C@]2(C)[C@H](C)CC[C@]3(CCC(=O)[C@H]32)[C@@H](C)[C@@H]1O	64 µg/mL (≈ 106 µM)	8 µg/mL (≈ 13.3 µM)	0.125 µg/mL (≈ 0.207 µM)	1 µg/mL (≈ 1.66 µM)	–	–
C=C[C@]1(C)C[C@@H](OC(=O)CSc2nc(O)cc(NC(=O)[C@@H]3CCCCN3)n2)[C@]2(C)[C@H](C)CC[C@]3(CCC(=O)[C@H]32)[C@@H](C)[C@@H]1O	16 µg/mL (≈ 26 µM)	16 µg/mL (≈ 26 µM)	1 µg/mL (≈ 1.63 µM)	4 µg/mL (≈ 6.51 µM)	–	–
